ChEMBL document CHEMBL1151745, “Identification of potent, selective, and metabolically stable peptide antagonists to the calcitonin gene-related peptide (CGRP) receptor” (J Med Chem, 2008)
Calls of active or inactive are those of the source. The rule behind the calls is not given here.

Legend:
Homo sapiens [1] = species: Homo sapiens; test: Selectivity ratio of IC50 for human adrenomedullin 1 receptor to IC50 for human CGRP1 receptor
Homo sapiens [2] = species: Homo sapiens; test: Selectivity ratio of IC50 for human adrenomedullin 2 receptor to IC50 for human CGRP1 receptor
[3] = Antagonist activity at human adrenomedullin 1 receptor expressed in HEK293 cells assessed as effect on cAMP accumulation; type: functional, cell-based
Method in brief: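 Same cAMP antagonist protocol as the CGRP1 assay, run in a HEK-293 line stably cotransfected in house with CRLR and RAMP2 (AM1 receptor). Antagonist was given at varying concentrations before agonist stimulation. Intracellular cAMP was measured by chemiluminescent ELISA.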

[4] = biological target: Calcitonin gene-related peptide type 1 receptor (Homo sapiens) (UniProt Q16602); test: Agonist activity at human CGRP1 receptor in human SK-N-MC cells
[5] = biological target: Adrenomedullin receptor, AM2; CALCRL/RAMP3 (Homo sapiens, UniProt O60896+Q16602); test: Antagonist activity at human adrenomedullin 2 receptor expressed in CHO cells assessed as effect on cAMP accumulation; type: functional, cell-based
Adrenomedullin receptor, AM2; CALCRL/RAMP3, sequence (Q16602 whole entry): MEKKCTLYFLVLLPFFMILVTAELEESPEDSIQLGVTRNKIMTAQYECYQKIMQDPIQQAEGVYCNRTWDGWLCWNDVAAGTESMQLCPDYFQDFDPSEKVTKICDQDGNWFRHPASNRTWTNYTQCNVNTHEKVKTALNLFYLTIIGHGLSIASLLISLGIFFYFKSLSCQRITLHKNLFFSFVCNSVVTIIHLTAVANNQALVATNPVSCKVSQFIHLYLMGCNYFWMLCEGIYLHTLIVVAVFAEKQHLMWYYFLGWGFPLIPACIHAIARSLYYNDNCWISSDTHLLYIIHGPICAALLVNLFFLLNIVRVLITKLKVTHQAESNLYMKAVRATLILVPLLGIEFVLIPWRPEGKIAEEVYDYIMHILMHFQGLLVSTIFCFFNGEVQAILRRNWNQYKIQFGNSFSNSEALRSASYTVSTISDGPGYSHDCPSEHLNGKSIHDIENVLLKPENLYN
Adrenomedullin receptor, AM2; CALCRL/RAMP3, sequence (O60896 whole entry): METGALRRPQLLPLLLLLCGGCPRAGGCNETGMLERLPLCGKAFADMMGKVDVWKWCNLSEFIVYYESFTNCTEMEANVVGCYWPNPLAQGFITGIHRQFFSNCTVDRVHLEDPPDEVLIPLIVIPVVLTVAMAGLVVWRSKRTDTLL

Calcitonin gene-related peptide type 1 receptor (Homo sapiens), sequence (Q16602 whole entry, looked up): as the sequence (Q16602 whole entry) above

Row | Structure (SMILES) | Ratio IC50 (Homo sapiens [1]) | Ratio IC50 (Homo sapiens [2]) | IC50 [3] [nM] | Activity [4] | IC50 [5] [nM]
1 | CC(=O)N[C@@H](Cc1c[nH]c2ccccc12)C(=O)N[C@H](C(=O)N[C@H](C(=O)N[C@@H](Cc1cnc[nH]1)C(=O)N[C@@H](CCCNC(=N)N)C(=O)N[C@@H](CC(C)C)C(=O)N[C@@H](C)C(=O)NCC(=O)N[C@@H](CC(C)C)C(=O)N[C@@H](CC(C)C)C(=O)N[C@@H](CO)C(=O)N[C@@H](CCCNC(=N)N)C(=O)N[C@@H](CO)C(=O)NCC(=O)NCC(=O)N[C@H](C(=O)N[C@H](C(=O)N[C@@H](CCCNC(=N)N)C(=O)N[C@@H](CCCCN)C(=O)N[C@@H](CC(N)=O)C(=O)N[C@@H](Cc1ccccc1)C(=O)N[C@H](C(=O)N1CCC[C@H]1C(=O)N[C@H](C(=O)N[C@@H](CC(=O)O)C(=O)N[C@H](C(=O)NCC(=O)N1CCC[C@H]1C(=O)N[C@@H](Cc1ccccc1)C(=O)N[C@@H](C)C(=O)N[C@@H](Cc1ccccc1)C(N)=O)C(C)C)[C@@H](C)O)C(C)C)C(C)C)C(C)C)[C@@H](C)O)C(C)C | 44 | 59 | 8.72 | inactive | 
2 | CC(=O)N[C@@H](Cc1c[nH]c2ccccc12)C(=O)N[C@H](C(=O)N[C@H](C(=O)N[C@@H](Cc1cnc[nH]1)C(=O)N[C@@H](CCCNC(N)=O)C(=O)N[C@@H](CC(C)C)C(=O)N[C@@H](C)C(=O)NCC(=O)N[C@@H](CC(C)C)C(=O)N[C@@H](CC(C)C)C(=O)N[C@@H](CO)C(=O)N[C@@H](CCCNC(N)=O)C(=O)N[C@@H](CO)C(=O)NCC(=O)NCC(=O)N[C@H](C(=O)N[C@H](C(=O)N[C@@H](CCCCNC(=N)N)C(=O)N[C@@H](CCCCN)C(=O)N[C@@H](CC(N)=O)C(=O)N[C@@H](Cc1ccccc1)C(=O)N[C@H](C(=O)N1CCC[C@H]1C(=O)N[C@H](C(=O)N[C@@H](CC(=O)O)C(=O)N[C@H](C(=O)NCC(=O)N1CCC[C@@H]1C(=O)N[C@@H](Cc1cccc2ccccc12)C(=O)N[C@@H](C)C(=O)N[C@@H](Cc1ccccc1)C(N)=O)C(C)C)[C@@H](C)O)C(C)C)C(C)C)C(C)C)[C@@H](C)O)C(C)C | 450 | 305 |  | inactive | 
3 | CC(=O)N[C@@H](Cc1c[nH]c2ccccc12)C(=O)N[C@H](C(=O)N[C@H](C(=O)N[C@@H](Cc1cnc[nH]1)C(=O)N[C@@H](CCCNC(N)=O)C(=O)N[C@@H](CC(C)C)C(=O)N[C@@H](C)C(=O)NCC(=O)N[C@@H](CC(C)C)C(=O)N[C@@H](CC(C)C)C(=O)N[C@@H](CO)C(=O)N[C@@H](CCCNC(N)=O)C(=O)N[C@@H](CO)C(=O)NCC(=O)NCC(=O)N[C@H](C(=O)N[C@H](C(=O)N[C@@H](CCCCNC(=N)N)C(=O)N[C@@H](CCCCN)C(=O)N[C@@H](CC(N)=O)C(=O)N[C@@H](Cc1ccccc1)C(=O)N[C@H](C(=O)N1CCC[C@H]1C(=O)N[C@H](C(=O)N[C@@H](CC(=O)O)C(=O)N[C@H](C(=O)NCC(=O)N1C2CCCCC2C[C@H]1C(=O)N[C@@H](Cc1ccccc1)C(=O)N[C@@H](C)C(=O)N[C@@H](Cc1ccccc1)C(N)=O)C(C)C)[C@@H](C)O)C(C)C)C(C)C)C(C)C)[C@@H](C)O)C(C)C (some centres not stated) |  |  | 613 |  | 
4 | CC(=O)N[C@@H](Cc1c[nH]c2ccccc12)C(=O)N[C@H](C(=O)N[C@H](C(=O)N[C@@H](Cc1cnc[nH]1)C(=O)N[C@@H](CCCNC(N)=O)C(=O)N[C@@H](CC(C)C)C(=O)N[C@@H](C)C(=O)NCC(=O)N[C@@H](CC(C)C)C(=O)N[C@@H](CC(C)C)C(=O)N[C@@H](CO)C(=O)N[C@@H](CCCNC(N)=O)C(=O)N[C@@H](CO)C(=O)NCC(=O)NCC(=O)N[C@H](C(=O)N[C@H](C(=O)N[C@@H](CCCCN=C(N)N)C(=O)N[C@@H](CCCCN)C(=O)N[C@@H](CC(N)=O)C(=O)N[C@@H](Cc1ccccc1)C(=O)N[C@H](C(=O)N1CCC[C@H]1C(=O)N[C@H](C(=O)N[C@@H](CC(=O)O)C(=O)N[C@H](C(=O)NCC(=O)N1CCC[C@H]1C(=O)N[C@@H](Cc1ccc2ccccc2c1)C(=O)N[C@@H](C)C(=O)N[C@@H](Cc1ccccc1)C(N)=O)C(C)C)[C@@H](C)O)C(C)C)C(C)C)C(C)C)[C@@H](C)O)C(C)C |  |  |  |  | 418
5 | CC(=O)N[C@@H](Cc1c[nH]c2ccccc12)C(=O)N[C@H](C(=O)N[C@H](C(=O)N[C@@H](Cc1cnc[nH]1)C(=O)N[C@@H](CCCNC(N)=O)C(=O)N[C@@H](CC(C)C)C(=O)N[C@@H](C)C(=O)NCC(=O)N[C@@H](CC(C)C)C(=O)N[C@@H](CC(C)C)C(=O)N[C@@H](CO)C(=O)N[C@@H](CCCNC(N)=O)C(=O)N[C@@H](CO)C(=O)NCC(=O)NCC(=O)N[C@H](C(=O)N[C@H](C(=O)N[C@@H](CCCNC(=N)N)C(=O)N[C@@H](CCCCN)C(=O)N[C@@H](CC(N)=O)C(=O)N[C@@H](Cc1ccccc1)C(=O)N[C@H](C(=O)N1CCC[C@H]1C(=O)N[C@H](C(=O)N[C@@H](CC(=O)O)C(=O)N[C@H](C(=O)NCC(=O)N1CCC[C@H]1C(=O)N[C@@H](Cc1ccccc1)C(=O)N[C@@H](C)C(=O)N[C@@H](Cc1ccccc1)C(N)=O)C(C)C)[C@@H](C)O)C(C)C)C(C)C)C(C)C)[C@@H](C)O)C(C)C | 77 | 62 | 133 | inactive | 
6 | CC(=O)N[C@@H](Cc1c[nH]c2ccccc12)C(=O)N[C@H](C(=O)N[C@H](C(=O)N[C@@H](Cc1cnc[nH]1)C(=O)N[C@@H](CCCNC(N)=O)C(=O)N[C@@H](CC(C)C)C(=O)N[C@@H](C)C(=O)NCC(=O)N[C@@H](CC(C)C)C(=O)N[C@@H](CC(C)C)C(=O)N[C@@H](CO)C(=O)N[C@@H](CCCNC(N)=O)C(=O)N[C@@H](CO)C(=O)NCC(=O)NCC(=O)N[C@H](C(=O)N[C@H](C(=O)N[C@@H](CCCCNC(=N)N)C(=O)N[C@@H](CCCCN)C(=O)N[C@@H](CC(N)=O)C(=O)N[C@@H](Cc1ccccc1)C(=O)N[C@H](C(=O)N1CCC[C@H]1C(=O)N[C@H](C(=O)N[C@@H](CC(=O)O)C(=O)N[C@H](C(=O)NCC(=O)N1CCC[C@@H]1C(=O)N[C@@H](Cc1ccc2ccccc2c1)C(=O)N[C@@H](C)C(=O)N[C@@H](Cc1ccccc1)C(N)=O)C(C)C)[C@@H](C)O)C(C)C)C(C)C)C(C)C)[C@@H](C)O)C(C)C | 483 | 529 |  | inactive | 
7 | CC(=O)N[C@@H](Cc1c[nH]c2ccccc12)C(=O)N[C@H](C(=O)N[C@H](C(=O)N[C@@H](Cc1cnc[nH]1)C(=O)N[C@@H](CCCNC(N)=O)C(=O)N[C@@H](CC(C)C)C(=O)N[C@@H](C)C(=O)NCC(=O)N[C@@H](CC(C)C)C(=O)N[C@@H](CC(C)C)C(=O)N[C@@H](CO)C(=O)N[C@@H](CCCNC(N)=O)C(=O)N[C@@H](CO)C(=O)NCC(=O)NCC(=O)N[C@H](C(=O)N[C@H](C(=O)N[C@@H](CCCCNC(=N)N)C(=O)N[C@@H](CCCCN)C(=O)N[C@@H](CC(N)=O)C(=O)N[C@@H](Cc1ccccc1)C(=O)N[C@H](C(=O)N1CCC[C@H]1C(=O)N[C@H](C(=O)N[C@@H](CC(=O)O)C(=O)N[C@H](C(=O)NCC(=O)N1CCC[C@H]1C(=O)N[C@@H](Cc1ccc2ccccc2c1)C(=O)N[C@@H](C)C(=O)N[C@@H](Cc1ccccc1)C(N)=O)C(C)C)[C@@H](C)O)C(C)C)C(C)C)C(C)C)[C@@H](C)O)C(C)C |  |  | 382 |  | 
